Measurements collected from several papers.
Protocols differ between the studies behind these lines.
Cell line: PC-3
Observed: cell growth or viability

Compound | method | tested at | time | measurement | value
O=C(Nc1cccc(N2CCCC2=O)c1)C1CCCN(C(=O)c2cc(C(F)(F)F)cc(C(F)(F)F)c2)C1 (stereo not drawn) | WST-1 | 100 µM | – | inhibition | 0%
O=C(CN1C(=O)/C(=C/c2ccc(C(F)(F)F)cc2)SC1=S)Nc1ccccc1 | MTT | 10 µM | – | inhibition | 32.1%
Cc1cc(C)cc(COc2cc3c(cc2OCc2cc(C)cc(C)c2)[C@H]2C[C@](O)(Cc4cn(Cc5ccc(C#N)cc5)nn4)C[C@H](C)N2CC3)c1 | MTT | – | – | IC50 | 371 nM
CCN(CC)CCCn1cccc1/C=N/NC(=O)Nc1cc2c(Nc3ccc(F)c(Cl)c3)ncnc2cc1OC | MTT | – | 72 h | IC50 | 1180 nM
COc1ccc(C(=O)/C=C/c2cccc(Br)c2)cc1S(N)(=O)=O | SRB | – | 48 h | GI50 | 2000 nM
C/C=C/C(=O)Nc1ccc(CCn2cc(C[C@@]3(O)C[C@@H]4c5cc(OCc6cc(C)cc(C)c6)c(OCc6cc(C)cc(C)c6)cc5CCN4[C@@H](C)C3)nn2)cc1 | MTT | – | – | IC50 | 273 nM
COc1ccc(-c2ccc(-c3ccc(C(=N)N)nc3)s2)cc1Cl | – | – | – | GI50 | 1780 nM
COc1c(C)cnc(COc2ccc(NC(=O)Nc3cc(F)cc(F)c3)cc2)c1C | MTT | – | 72 h | IC50 | 57600 nM
COc1cc2ncnc(Nc3ccc(F)c(Cl)c3)c2cc1NC(=O)N/N=C/CN1CCCCC1 | MTT | – | 72 h | IC50 | 5760 nM
COc1ccc(C(=O)/C=C/c2ccc3ccccc3c2)cc1S(N)(=O)=O | SRB | 10 µM | – | inhibition | 112%
COc1cc2ncnc(Nc3ccc(F)c(Cl)c3)c2cc1NC(=O)N/N=C/CN(C)C | MTT | – | 72 h | IC50 | 2780 nM
O=C(CN1C(=O)/C(=C/c2cccs2)SC1=S)Nc1ccccc1 | MTT | 10 µM | – | inhibition | 5.3%
COc1ccnc(COc2ccc(NC(=O)Nc3ccc(Cl)cc3)cc2)c1OC | MTT | – | 72 h | IC50 | > 100000 nM
NC1(C(=O)N[C@@H](CCO)c2ccc(Cl)cc2)CCN(c2ncnc3[nH]ccc23)CC1 | – | – | 72 h | GI50 | > 8000 nM
COc1cccc(NC(=O)CN2C(=O)/C(=C/c3ccco3)SC2=S)c1 | MTT | 10 µM | – | inhibition | 8.63%
COc1cc(-c2ccc(-c3ccc(C(=N)N)nc3)s2)cc(OC)c1OC | – | – | – | GI50 | 3110 nM
COc1cccc(NC(=O)CN2C(=O)/C(=C/c3ccc(F)cc3)SC2=S)c1 | MTT | 10 µM | – | inhibition | 13%
CN1CCN(CCCn2cccc2/C=N/NC(=O)Nc2cc3c(Nc4ccc(F)c(Cl)c4)ncnc3cc2O[C@H]2CCOC2)CC1 | MTT | – | 72 h | IC50 | 2060 nM
Cc1cc(C)cc(COc2cc3c(cc2OCc2cc(C)cc(C)c2)[C@H]2C[C@](O)(Cc4cn(Cc5ccc(-c6ccccc6)cc5)nn4)C[C@H](C)N2CC3)c1 | MTT | – | – | IC50 | 206 nM
Cc1c(OCC(F)(F)F)ccnc1COc1ccc(NC(=O)Nc2ccc(Cl)c(C(F)(F)F)c2)cc1 | MTT | – | 72 h | IC50 | 54200 nM
COc1ccc(C(=O)/C=C/c2cccc3ccccc23)cc1S(N)(=O)=O | SRB | – | 48 h | GI50 | 2300 nM

Compound | method | tested at | time | measurement | value
O=C(CN1C(=O)/C(=C/c2ccc(Cl)cc2Cl)SC1=S)Nc1ccccc1 | MTT | 10 µM | – | inhibition | 19.2%
Cc1c(OCC(F)(F)F)ccnc1COc1ccc(NC(=O)Nc2ccc(Cl)cc2)cc1 | MTT | – | 72 h | IC50 | > 100000 nM
COc1ccc(C(=O)/C=C/c2ccc(Cl)c(Cl)c2)cc1S(N)(=O)=O | SRB | 10 µM | – | inhibition | 90%
N#Cc1cccc(NC(=O)C2CCCN(C(=O)c3cc(C(F)(F)F)cc(C(F)(F)F)c3)C2)c1 (stereo not drawn) | WST-1 | 100 µM | – | inhibition | 0%
CN1CCN(C/C=N/NC(=O)Nc2cc3c(Nc4ccc(F)c(Cl)c4)ncnc3cc2O[C@H]2CCOC2)CC1 | MTT | – | 72 h | IC50 | 1830 nM
Cc1cc(C)cc(COc2cc3c(cc2OCc2cc(C)cc(C)c2)[C@H]2C[C@](O)(Cc4cn(Cc5ccc6ccccc6c5)nn4)C[C@H](C)N2CC3)c1 | MTT | – | – | IC50 | 264 nM
COc1ccc(C(=O)/C=C/c2cccnc2)cc1S(N)(=O)=O | SRB | – | 48 h | GI50 | 16600 nM
CCN(CC)C/C=N/NC(=O)Nc1cc2c(Nc3ccc(F)c(Cl)c3)ncnc2cc1OC | MTT | – | 72 h | IC50 | 4400 nM
CC(C)(C)OC(=O)c1cccc(NC(=O)C2CCCN(C(=O)c3cc(C(F)(F)F)cc(C(F)(F)F)c3)C2)c1 (stereo not drawn) | WST-1 | 100 µM | – | inhibition | 0%
O=C(CN1C(=O)/C(=C/c2ccccc2O)SC1=S)Nc1ccccc1 | MTT | 10 µM | – | inhibition | 36.2%
O=C(Nc1cccc(Oc2ccccn2)c1)C1CCCN(C(=O)c2cc(C(F)(F)F)cc(C(F)(F)F)c2)C1 (stereo not drawn) | WST-1 | 100 µM | – | inhibition | 0%
C#CC[C@]1(O)C[C@@H]2c3cc(OCc4cc(C)cc(C)c4)c(OCc4cc(C)cc(C)c4)cc3CCN2[C@@H](C)C1 | MTT | – | – | IC50 | 523 nM
COCCCOc1ccnc(COc2ccc(NC(=O)Nc3ccc(Cl)cc3)cc2)c1C | MTT | – | 72 h | IC50 | > 100000 nM
O=C(CN1C(=O)/C(=C/c2ccco2)SC1=S)Nc1ccccc1 | MTT | 10 µM | – | inhibition | 23.1%
CN(C)C/C=N/NC(=O)Nc1cc2c(Nc3ccc(F)c(Cl)c3)ncnc2cc1O[C@H]1CCOC1 | MTT | – | 72 h | IC50 | 6510 nM
O=C(Nc1ccc(Cl)cn1)C1CCCN(C(=O)c2cc(C(F)(F)F)cc(C(F)(F)F)c2)C1 (stereo not drawn) | WST-1 | 100 µM | – | inhibition | 0%
C=CS(=O)(=O)Nc1ccc(Cn2cc(C[C@@]3(O)C[C@@H]4c5cc(OCc6cc(C)cc(C)c6)c(OCc6cc(C)cc(C)c6)cc5CCN4[C@@H](C)C3)nn2)cc1 | MTT | – | – | IC50 | 576 nM
O=C(c1ccccc1)c1cccc(NC(=O)C2CCCN(C(=O)c3cc(C(F)(F)F)cc(C(F)(F)F)c3)C2)c1 (stereo not drawn) | WST-1 | 100 µM | – | inhibition | 0%
COc1ccc(C(=O)/C=C/c2c(F)cccc2Cl)cc1S(N)(=O)=O | SRB | – | 48 h | GI50 | 4700 nM
COc1cc2ncnc(Nc3ccc(F)c(Cl)c3)c2cc1NC(=O)N/N=C/c1cccn1CCN1CCCCC1 | MTT | – | 72 h | IC50 | 2240 nM
CC(C)c1ccc(/C=C2\SC(=S)N(CC(=O)Nc3ccccc3)C2=O)cc1 | MTT | 10 µM | – | inhibition | 29%
